ChEMBL document CHEMBL1154183, “Structure-based optimization of potent and selective inhibitors of the tyrosine kinase erythropoietin producing human hepatocellular carcinoma receptor B4 (EphB4)” (J Med Chem, 2009)
pIC50: −log10 of the molar value.

Experiments:
[1] = target: Proto-oncogene tyrosine-protein kinase receptor Ret (Homo sapiens) (UniProt P07949); experiment: Binding affinity to RET assessed as percentage of kinase remaining bound to the bead at 1 uM by T7 phage display based binding assay
Method in brief: (§1)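 Competition binding assay run by a contract lab. Each kinase was expressed as a fusion to T7 phage, full-length for small kinases and catalytic domain for large ones. Phage were mixed with an immobilized known kinase inhibitor on streptavidin magnetic beads and with test compound at a single 1 μM. Kinase/phage still bound to the beads was quantified by qPCR and expressed as % of DMSO control.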

[2] = target: Receptor-interacting serine/threonine-protein kinase 2 (Homo sapiens) (UniProt O43353); experiment: Binding affinity to RIPK2 assessed as percentage of kinase remaining bound to the bead at 1 uM by T7 phage display based binding assay; method in brief: as §1
Ephrin type-B receptor 4 [3] = target: T1, Ephrin type-B receptor 4 (Homo sapiens, UniProt P54760); experiment: Inhibition of EphB4 assessed as blockade of synthetic substrate phosphorylation by FRET assay
T1 sequence (P54760 whole entry): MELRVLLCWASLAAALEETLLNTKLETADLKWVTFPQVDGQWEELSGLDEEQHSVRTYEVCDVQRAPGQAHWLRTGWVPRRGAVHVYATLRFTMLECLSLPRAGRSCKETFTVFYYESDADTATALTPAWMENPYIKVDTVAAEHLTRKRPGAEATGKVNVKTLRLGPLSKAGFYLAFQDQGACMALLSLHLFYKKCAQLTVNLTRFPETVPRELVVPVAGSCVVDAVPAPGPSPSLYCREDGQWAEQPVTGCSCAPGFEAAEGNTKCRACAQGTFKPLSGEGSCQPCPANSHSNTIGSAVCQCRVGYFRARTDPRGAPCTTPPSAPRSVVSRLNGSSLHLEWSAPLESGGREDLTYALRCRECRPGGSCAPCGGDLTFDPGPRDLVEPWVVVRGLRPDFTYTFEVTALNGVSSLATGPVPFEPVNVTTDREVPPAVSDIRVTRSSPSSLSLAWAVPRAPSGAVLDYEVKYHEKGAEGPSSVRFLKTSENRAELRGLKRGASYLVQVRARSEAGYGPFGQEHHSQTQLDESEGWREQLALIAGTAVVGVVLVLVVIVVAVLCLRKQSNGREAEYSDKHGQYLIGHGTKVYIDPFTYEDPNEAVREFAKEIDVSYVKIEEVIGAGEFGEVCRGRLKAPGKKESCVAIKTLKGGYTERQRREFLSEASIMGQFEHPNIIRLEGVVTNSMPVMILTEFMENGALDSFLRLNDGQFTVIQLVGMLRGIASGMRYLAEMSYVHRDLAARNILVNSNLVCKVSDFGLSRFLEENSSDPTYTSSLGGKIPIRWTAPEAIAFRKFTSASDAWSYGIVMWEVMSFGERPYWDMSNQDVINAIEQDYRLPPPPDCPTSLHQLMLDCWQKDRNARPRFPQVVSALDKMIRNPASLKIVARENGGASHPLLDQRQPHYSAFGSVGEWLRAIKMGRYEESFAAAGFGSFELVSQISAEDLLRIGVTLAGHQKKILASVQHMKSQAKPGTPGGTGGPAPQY

Ephrin type-B receptor 4 [4] = target: T1, Ephrin type-B receptor 4; experiment: Inhibition of EphB4 by [gamma33-P]ATP based assay
[5] = target: Dual specificity tyrosine-phosphorylation-regulated kinase 2 (Homo sapiens) (UniProt Q92630); experiment: Inhibition of DYRK2 assessed as remaining enzyme activity at 1 uM relative to DMSO
Method in brief: (§2)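 Radiometric kinase assay run robotically at room temperature for 30 min, linear in time and enzyme. Conditions: 10 mM magnesium acetate, [γ-33P]ATP (800 cpm/pmol) at 5, 20 or 50 μM per kinase, at or below its ATP Km. Started with MgATP and stopped with orthophosphoric acid, then spotted on P81 filters. Reported as mean % activity of duplicates versus DMSO controls.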

[6] = target: Inhibitor of nuclear factor kappa-B kinase subunit beta (Homo sapiens) (UniProt O14920); experiment: Inhibition of IKK-beta assessed as remaining enzyme activity at 1 uM relative to DMSO; method in brief: as §2
[7] = target: Dual specificity mitogen-activated protein kinase kinase 1 (Homo sapiens) (UniProt Q02750); experiment: Inhibition of MKK1 assessed as remaining enzyme activity at 1 uM relative to DMSO
Method in brief: (§3)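 Radiometric kinase assay run robotically at room temperature for 30 min. Contained 10 mM magnesium acetate and [γ-33P]ATP (800 cpm/pmol) at 5, 20 or 50 μM, chosen per kinase to be at or below its ATP Km. Reactions were started with MgATP, stopped with orthophosphoric acid and spotted onto P81 filters. Result is mean % activity of duplicates at one inhibitor concentration versus DMSO control.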

[8] = target: Mitogen-activated protein kinase 3 (Homo sapiens) (UniProt P27361); experiment: Inhibition of ERK1 assessed as remaining enzyme activity at 1 uM relative to DMSO; method in brief: as §2
[9] = target: Mitogen-activated protein kinase 1 (Homo sapiens) (UniProt P28482); experiment: Inhibition of ERK2 assessed as remaining enzyme activity at 1 uM relative to DMSO; method in brief: as §2
[10] = target: MAP kinase-interacting serine/threonine-protein kinase 1 (Homo sapiens) (UniProt Q9BUB5); experiment: Inhibition of MNK1 assessed as remaining enzyme activity at 1 uM relative to DMSO; method in brief: as §3
[11] = target: MAP kinase-activated protein kinase 5 (Homo sapiens) (UniProt Q8IW41); experiment: Inhibition of PRAK assessed as remaining enzyme activity at 3 uM relative to DMSO
[12] = Inhibition of PHK assessed as remaining enzyme activity at 3 uM relative to DMSO; method in brief: as §3
[13] = Inhibition of AMPK assessed as remaining enzyme activity at 3 uM relative to DMSO
Method in brief: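 Panel assay run robotically at room temperature for 30 min with 10 mM magnesium acetate and [γ-33P]ATP (800 cpm/pmol) at 5, 20 or 50 μM, chosen per kinase to be at or below its ATP Km. Reactions were started with MgATP, stopped with orthophosphoric acid and spotted on P81 filters. Activity is the mean of duplicates at a single inhibitor concentration, as % of DMSO control.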

[14] = target: Serine/threonine-protein kinase Nek6 (Homo sapiens) (UniProt Q9HC98); experiment: Inhibition of NEK6 assessed as remaining enzyme activity at 3 uM relative to DMSO; method in brief: as §3
[15] = target: Inhibitor of nuclear factor kappa-B kinase subunit beta (Homo sapiens) (UniProt O14920); experiment: Inhibition of IKK-beta assessed as remaining enzyme activity at 3 uM relative to DMSO
Method in brief: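 Dundee kinase panel, radiometric: [γ-33P]ATP (800 cpm/pmol) at 5, 20 or 50 μM, at or below each kinase's ATP Km; 10 mM magnesium acetate; robotic, room temperature, 30 min. Reactions started with MgATP, stopped with orthophosphoric acid, spotted onto P81 filters. Inhibitor tested at a single concentration; mean % activity of duplicates relative to DMSO control.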

[16] = target: Serine/threonine-protein kinase 26 (Homo sapiens) (UniProt Q9P289); experiment: Inhibition of MST4 assessed as remaining enzyme activity at 3 uM relative to DMSO; method in brief: as §3
[17] = target: 3-phosphoinositide-dependent protein kinase 1 (Homo sapiens) (UniProt O15530); experiment: Inhibition of PDK1 assessed as remaining enzyme activity at 3 uM relative to DMSO

Inhibitor of nuclear factor kappa-B kinase subunit beta (Homo sapiens), sequence (O14920 whole entry): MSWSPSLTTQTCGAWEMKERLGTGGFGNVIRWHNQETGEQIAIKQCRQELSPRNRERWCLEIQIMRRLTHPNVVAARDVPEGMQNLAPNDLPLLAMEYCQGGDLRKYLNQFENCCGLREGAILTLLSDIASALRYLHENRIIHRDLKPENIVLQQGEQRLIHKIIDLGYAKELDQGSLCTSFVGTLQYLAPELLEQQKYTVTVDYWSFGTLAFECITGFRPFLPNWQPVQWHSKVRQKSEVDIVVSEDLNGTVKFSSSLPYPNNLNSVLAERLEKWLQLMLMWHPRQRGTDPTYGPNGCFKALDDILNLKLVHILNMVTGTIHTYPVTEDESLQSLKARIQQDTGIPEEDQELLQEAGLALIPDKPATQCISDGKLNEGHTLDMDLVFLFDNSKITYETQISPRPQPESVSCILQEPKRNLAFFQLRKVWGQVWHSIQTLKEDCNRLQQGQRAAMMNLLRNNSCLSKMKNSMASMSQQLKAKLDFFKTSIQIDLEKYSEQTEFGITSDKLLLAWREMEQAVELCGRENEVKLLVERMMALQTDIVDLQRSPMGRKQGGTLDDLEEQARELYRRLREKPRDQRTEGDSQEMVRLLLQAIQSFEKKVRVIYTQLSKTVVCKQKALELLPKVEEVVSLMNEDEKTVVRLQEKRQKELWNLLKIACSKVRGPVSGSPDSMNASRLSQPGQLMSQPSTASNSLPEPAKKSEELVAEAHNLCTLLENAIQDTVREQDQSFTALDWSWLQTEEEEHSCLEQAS
Mitogen-activated protein kinase 1 (Homo sapiens), sequence (P28482 whole entry): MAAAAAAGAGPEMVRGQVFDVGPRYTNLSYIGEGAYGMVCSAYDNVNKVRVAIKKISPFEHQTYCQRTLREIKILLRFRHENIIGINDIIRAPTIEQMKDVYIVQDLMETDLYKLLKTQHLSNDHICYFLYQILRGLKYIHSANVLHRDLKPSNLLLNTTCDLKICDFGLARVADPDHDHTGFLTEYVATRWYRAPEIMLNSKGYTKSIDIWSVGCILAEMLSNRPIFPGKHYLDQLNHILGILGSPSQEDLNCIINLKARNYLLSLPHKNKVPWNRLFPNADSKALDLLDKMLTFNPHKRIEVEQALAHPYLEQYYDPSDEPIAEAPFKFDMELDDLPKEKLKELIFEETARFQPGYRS
Mitogen-activated protein kinase 3 (Homo sapiens), sequence (P27361 whole entry): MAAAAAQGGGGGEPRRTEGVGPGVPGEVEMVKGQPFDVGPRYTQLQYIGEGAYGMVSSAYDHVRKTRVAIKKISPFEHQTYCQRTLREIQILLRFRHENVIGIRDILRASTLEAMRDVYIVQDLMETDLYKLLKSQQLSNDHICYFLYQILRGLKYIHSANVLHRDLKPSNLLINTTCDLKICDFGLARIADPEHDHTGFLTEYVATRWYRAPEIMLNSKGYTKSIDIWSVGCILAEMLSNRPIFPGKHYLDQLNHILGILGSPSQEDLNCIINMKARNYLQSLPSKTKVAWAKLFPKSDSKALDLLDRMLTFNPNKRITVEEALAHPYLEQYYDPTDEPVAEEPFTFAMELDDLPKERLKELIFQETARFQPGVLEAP
Serine/threonine-protein kinase 26 (Homo sapiens), sequence (Q9P289 2-416 limits assumed): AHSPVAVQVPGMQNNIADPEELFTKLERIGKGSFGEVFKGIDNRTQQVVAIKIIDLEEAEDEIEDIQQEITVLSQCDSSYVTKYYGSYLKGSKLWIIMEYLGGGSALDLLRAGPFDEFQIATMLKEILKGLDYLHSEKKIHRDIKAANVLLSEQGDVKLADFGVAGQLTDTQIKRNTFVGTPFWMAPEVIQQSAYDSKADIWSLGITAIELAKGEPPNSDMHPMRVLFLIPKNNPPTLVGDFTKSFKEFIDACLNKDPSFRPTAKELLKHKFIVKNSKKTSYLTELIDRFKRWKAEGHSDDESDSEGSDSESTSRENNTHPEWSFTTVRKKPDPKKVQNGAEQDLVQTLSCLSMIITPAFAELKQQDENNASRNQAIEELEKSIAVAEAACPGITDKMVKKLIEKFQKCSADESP
Receptor-interacting serine/threonine-protein kinase 2 (Homo sapiens), sequence (O43353 whole entry): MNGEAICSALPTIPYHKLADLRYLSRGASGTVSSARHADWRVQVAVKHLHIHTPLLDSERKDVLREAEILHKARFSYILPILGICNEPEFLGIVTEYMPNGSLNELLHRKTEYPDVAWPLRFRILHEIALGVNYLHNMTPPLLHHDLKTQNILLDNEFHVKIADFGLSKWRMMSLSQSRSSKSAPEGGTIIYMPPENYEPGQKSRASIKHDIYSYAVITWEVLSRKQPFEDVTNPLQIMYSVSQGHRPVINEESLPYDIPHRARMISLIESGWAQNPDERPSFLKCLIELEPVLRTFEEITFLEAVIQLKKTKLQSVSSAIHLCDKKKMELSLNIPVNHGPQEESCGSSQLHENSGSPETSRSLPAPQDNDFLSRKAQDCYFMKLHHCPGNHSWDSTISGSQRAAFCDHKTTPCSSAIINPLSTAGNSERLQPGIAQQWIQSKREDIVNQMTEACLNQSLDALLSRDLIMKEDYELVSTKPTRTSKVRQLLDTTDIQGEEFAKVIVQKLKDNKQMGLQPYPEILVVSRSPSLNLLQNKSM
MAP kinase-interacting serine/threonine-protein kinase 1 (Homo sapiens), sequence (Q9BUB5 whole entry, looked up): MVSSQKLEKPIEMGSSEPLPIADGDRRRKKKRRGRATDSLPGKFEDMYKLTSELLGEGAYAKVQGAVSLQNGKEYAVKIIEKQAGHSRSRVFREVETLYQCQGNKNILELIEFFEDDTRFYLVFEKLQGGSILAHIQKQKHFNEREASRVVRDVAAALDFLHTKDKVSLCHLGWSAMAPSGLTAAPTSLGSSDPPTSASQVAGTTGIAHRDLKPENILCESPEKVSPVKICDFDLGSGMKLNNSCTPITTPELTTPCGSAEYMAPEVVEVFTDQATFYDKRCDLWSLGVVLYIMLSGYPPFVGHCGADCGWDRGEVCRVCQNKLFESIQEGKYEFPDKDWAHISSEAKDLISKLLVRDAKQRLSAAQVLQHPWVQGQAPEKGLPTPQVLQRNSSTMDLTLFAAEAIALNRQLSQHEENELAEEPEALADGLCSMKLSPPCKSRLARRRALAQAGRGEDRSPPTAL
Serine/threonine-protein kinase Nek6 (Homo sapiens), sequence (Q9HC98 whole entry): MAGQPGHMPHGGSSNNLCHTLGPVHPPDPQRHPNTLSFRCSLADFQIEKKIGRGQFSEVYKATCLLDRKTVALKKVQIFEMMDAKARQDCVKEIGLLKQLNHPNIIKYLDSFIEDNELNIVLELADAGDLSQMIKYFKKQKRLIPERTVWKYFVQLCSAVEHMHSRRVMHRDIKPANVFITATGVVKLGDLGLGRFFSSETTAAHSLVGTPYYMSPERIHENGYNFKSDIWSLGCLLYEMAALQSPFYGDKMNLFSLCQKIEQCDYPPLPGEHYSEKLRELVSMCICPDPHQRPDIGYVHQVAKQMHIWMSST
Dual specificity mitogen-activated protein kinase kinase 1 (Homo sapiens), sequence (Q02750 whole entry): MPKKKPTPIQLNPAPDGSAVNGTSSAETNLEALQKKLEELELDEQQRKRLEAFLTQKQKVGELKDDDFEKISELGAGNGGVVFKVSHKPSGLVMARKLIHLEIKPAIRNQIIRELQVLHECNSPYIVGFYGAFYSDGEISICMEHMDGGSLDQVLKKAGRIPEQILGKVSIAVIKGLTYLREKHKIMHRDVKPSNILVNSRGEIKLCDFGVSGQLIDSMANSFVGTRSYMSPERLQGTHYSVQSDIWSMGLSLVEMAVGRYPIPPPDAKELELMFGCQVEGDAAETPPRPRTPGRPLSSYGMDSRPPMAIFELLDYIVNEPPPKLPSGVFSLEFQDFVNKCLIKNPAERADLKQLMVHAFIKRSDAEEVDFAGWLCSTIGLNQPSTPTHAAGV
Dual specificity tyrosine-phosphorylation-regulated kinase 2 (Homo sapiens), sequence (Q92630 whole entry): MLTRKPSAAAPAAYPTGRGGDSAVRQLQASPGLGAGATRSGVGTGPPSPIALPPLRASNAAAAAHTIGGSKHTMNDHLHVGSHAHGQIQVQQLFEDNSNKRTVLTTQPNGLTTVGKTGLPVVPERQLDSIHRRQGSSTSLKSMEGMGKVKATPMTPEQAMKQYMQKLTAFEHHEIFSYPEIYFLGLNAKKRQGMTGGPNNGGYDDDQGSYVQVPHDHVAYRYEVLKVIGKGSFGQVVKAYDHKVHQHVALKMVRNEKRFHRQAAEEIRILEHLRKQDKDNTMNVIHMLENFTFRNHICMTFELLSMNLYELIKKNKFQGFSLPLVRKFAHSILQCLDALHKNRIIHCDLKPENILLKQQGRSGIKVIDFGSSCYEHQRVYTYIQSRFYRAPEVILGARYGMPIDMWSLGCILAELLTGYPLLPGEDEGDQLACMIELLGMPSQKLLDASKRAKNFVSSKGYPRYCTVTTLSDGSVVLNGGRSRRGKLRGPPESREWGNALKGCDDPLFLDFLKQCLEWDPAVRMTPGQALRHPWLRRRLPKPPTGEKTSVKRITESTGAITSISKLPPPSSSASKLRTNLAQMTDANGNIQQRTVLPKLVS
MAP kinase-activated protein kinase 5 (Homo sapiens), sequence (Q8IW41 whole entry): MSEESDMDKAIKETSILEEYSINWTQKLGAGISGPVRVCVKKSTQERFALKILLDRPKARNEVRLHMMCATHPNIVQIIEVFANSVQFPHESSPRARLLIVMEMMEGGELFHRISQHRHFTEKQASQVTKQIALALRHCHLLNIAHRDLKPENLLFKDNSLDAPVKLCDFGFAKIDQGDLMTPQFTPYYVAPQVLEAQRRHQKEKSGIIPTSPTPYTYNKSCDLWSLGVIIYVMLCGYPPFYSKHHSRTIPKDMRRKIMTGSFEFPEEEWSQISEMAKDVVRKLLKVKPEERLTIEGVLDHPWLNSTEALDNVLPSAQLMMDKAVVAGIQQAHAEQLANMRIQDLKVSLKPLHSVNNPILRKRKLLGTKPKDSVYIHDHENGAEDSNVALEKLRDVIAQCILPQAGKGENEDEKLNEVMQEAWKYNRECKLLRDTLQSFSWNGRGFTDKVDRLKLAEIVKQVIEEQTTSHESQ

Compound | Activity [1] [%] | Activity [2] [%] | pIC50 (Ephrin type-B receptor 4 [3]) | pIC50 (Ephrin type-B receptor 4 [4]) | Activity [5] [%] | Activity [6] [%] | Activity [7] [%] | Activity [8] [%] | Activity [9] [%] | Activity [10] [%] | Activity [11] [%] | Activity [12] [%] | Activity [13] [%] | Activity [14] [%] | Activity [15] [%] | Activity [16] [%] | Activity [17] [%]
COc1ccccc1-n1c(-c2cc(O)ccc2C)cn2c3c(=O)[nH]c(=O)n(C)c3nc12 | 79 | 2.9 | 8.30 | 8.80 | 86 | 86 | 70 | 96 | 93 | 94 | – | – | – | – | – | – | –
COc1ccccc1-n1c(-c2ccccc2C)cn2c3c(=O)[nH]c(=O)n(C)c3nc12 | – | – | 6.74 | 7.33 | – | – | – | – | – | – | 87 | 92 | 92 | 103 | 92 | 83 | 109
